Data from publication PMC6161044 (ACS Central Science, 2018).
Values joined by “and” are separate entries in the source; they are usually repeats but may differ in a detail not shown here. Identical values can stand only once. Ends that are not written are not given here. Peptide text beside a SMILES is read from it. * marks the point of attachment. αGalNAc = CC(=O)N[C@@H]1[C@@H](O)[C@@H](O)[C@@H](CO)O[C@@H]1*

Columns and labels:
GalNAc-T4 wild-type [1] = molecular target: T1, GalNAc-T4 wild-type (Homo sapiens, UniProt Q8N4A0); conditions: cited from earlier work
[2] = molecular target: GalNAc-T4 Lectin Flexible Loop (LFL) deletion/mutant (P463DNNP467 to GGG) (Homo sapiens, UniProt Q8N4A0, DEL463-464/N465G/N466G/P467G); experiment: Transferase assay and kinetics, LFL mutant; assay type: biochemical; conditions: for UDP-GalNAc Hydrolysis %: LFL deletion/mutant, Sephadex G10 chromatography (Figure S8)
Summary of the method: (§1)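 Enzyme construct residues 36–578, wild-type or site-directed mutants. Reaction: 75 mM Na cacodylate pH 6.5, 1 mM 2-mercaptoethanol, 10 mM MnCl2, 0.25 mM UDP-[3H]GalNAc, 0.004–1.4 mM (glyco)peptide and 0.02–0.2 μM enzyme, at 37 °C for 10–180 min (≤30% donor used). EDTA quench, Dowex, then Sephadex G10 to separate transfer from hydrolysis. Rates hydrolysis-corrected, 2–5 repeats; Km, Vmax and Ki from Michaelis–Menten ± substrate-inhibition fits.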

[3] = molecular target: catalytic domain mutant of GalNAc-T4 (T283S-Q285A) (Homo sapiens, UniProt Q8N4A0, Q285A/T283S); experiment: Surface plasmon resonance binding to GalNAc-T4 catalytic mutant; conditions: T283S/Q285A catalytic mutant (Figure S11)
[4] = molecular target: GalNAc-T4 Lectin Mutant (D459H) (Homo sapiens, UniProt Q8N4A0, D459H); experiment: Transferase assay and kinetics, lectin mutant; assay type: biochemical; conditions: for UDP-GalNAc Hydrolysis %: Sephadex G10 chromatography (Figure S8)
Summary of the method: as §1

GalNAc-T4 [5] = molecular target: T2, GalNAc-T4 (Homo sapiens, UniProt Q8N4A0); experiment: Surface plasmon resonance binding to GalNAc-T4; conditions: wild-type
Summary of the method: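 SPR binding of glycopeptide substrate to wild-type enzyme, run with excess UDP and MnCl2 present; Kd obtained by fitting the binding data.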

GalNAc-T4 wild-type [6] = molecular target: T1, GalNAc-T4 wild-type; experiment: Transferase assay and kinetics, wild-type GalNAc-T4; assay type: biochemical; conditions: for Activity relative to glycopeptides 4 and 5 (fold higher): from Figure 1a
Summary of the method: as §1

[7] = molecular target: GalNAc-T4 Catalytic/LFL Mutant (T283S-Q285A-D464A) (Homo sapiens, UniProt Q8N4A0, D464A/Q285A/T283S); experiment: Transferase assay and kinetics, catalytic/LFL mutant; assay type: biochemical
Summary of the method: as §1

[8] = molecular target: GalNAc-T4 Catalytic Mutant (T283S-Q285A) (Homo sapiens, UniProt Q8N4A0, Q285A/T283S); experiment: Transferase assay and kinetics, catalytic mutant; assay type: biochemical
GalNAc-T4 [9] = molecular target: T2, GalNAc-T4; experiment: STD-NMR epitope mapping with GalNAc-T4; assay type: binding; conditions: ~877 μM glycopeptide, 13.5 μM GalNAc-T4, 75 μM UDP, 75 μM MnCl2, 298 K
GalNAc-T4 [10] = molecular target: T2, GalNAc-T4; conditions: wild-type GalNAc-T4, excess UDP and MnCl2; saturation not achieved; cited from earlier work
GalNAc-T4 [11] = molecular target: T2, GalNAc-T4; conditions: in presence of GalNAc-T4, UDP, MnCl2; cited from earlier work
[12] = molecular target: GalNAc-T4 catalytic mutant (T283S, Q285A), residues 36-578 (human, UniProt Q8N4A0 36-578, T283S | Q285A); experiment: SPR
[13] = molecular target: GalNAc-T4 (polypeptide GalNAc-transferase 4), wild type, residues 36-578 (human, UniProt Q8N4A0 36-578); experiment: SPR

AGAGTTPGPGAGAT*GA [compound 2]
Glycosylation by GalNAc-T4 (in words) (GalNAc-T4 wild-type [1]): imperceptibly glycosylated | UDP-GalNAc Hydrolysis % [2]: ~90%

CC(=O)N[C@H]1[C@@H](O[C@H](C)[C@H](NC(=O)CNC(=O)[C@H](C)NC(=O)CNC(=O)[C@H](C)NC(=O)CNC(=O)[C@H](C)NC(=O)CNC(=O)[C@@H](NC(=O)[C@H](C)NC(=O)CN)[C@@H](C)O[C@H]2O[C@H](CO)[C@H](O)[C@H](O)[C@H]2NC(C)=O)C(=O)N[C@H](C(=O)N2CCC[C@H]2C(=O)NCC(=O)N2CCC[C@H]2C(=O)NCC(N)=O)[C@@H](C)O)O[C@H](CO)[C@H](O)[C@@H]1O [compound 6] (H-GAT(αGalNAc)GAGAGAGT(αGalNAc)TPGPG-NH2; N-terminus and C-terminus assumed)
Kd by SPR relative to wt transferase (fold higher) [3]: ~6 fold | Km increase relative to wt GalNAc-T4 [4]: ~20 fold | Vmax decrease relative to wt GalNAc-T4 [4]: ~5 fold | UDP-GalNAc Hydrolysis % [4]: ~20% | Kd (SPR) relative to Km (fold higher) (GalNAc-T4 [5]): ~2 fold | Catalytic efficiency (Vmax/Km) relative to peptide 3 (fold higher) (GalNAc-T4 wild-type [6]): ~1.5 fold | Catalytic efficiency (Vmax/Km) relative to peptide 4 (fold higher) (GalNAc-T4 wild-type [6]): ~150 fold | Km relative to peptide 3 (fold lower) (GalNAc-T4 wild-type [6]): ~1.3 fold | Activity relative to glycopeptides 4 and 5 (fold higher) (GalNAc-T4 wild-type [6]): ~10 fold | Km relative to catalytic mutant (fold lower) [7]: ~4 fold | Catalytic efficiency Vmax/Km as fraction of wt [8]: about 1/2 | Initial Vmax relative to wt transferase (fold higher) [8]: ~2 fold | Km relative to wt (fold higher) [8]: ~4 fold and ~3 fold | STD-NMR response, H2 proton of the GalNAc at Thr11 (GalNAc-T4 [9]; catalytic domain bound neighboring GalNAc): 50% | STD-NMR response, H2 proton of the GalNAc at Thr3 (GalNAc-T4 [9]; remote lectin bound GalNAc): 90% | Apparent Vmax relative to wt GalNAc-T4 (fold higher) ([2]; LFL mutant): ~2 fold

GAT*GAGAGAGTTPGPG [compound 3]
Kd by SPR (in words) (GalNAc-T4 [10]): in the mM range | Km increase relative to wt GalNAc-T4 [4]: ~20 fold | UDP-GalNAc Hydrolysis % [4]: ~70% | Catalytic efficiency (Vmax/Km) relative to peptide 4 (fold higher) (GalNAc-T4 wild-type [6]): ~100 fold | Km relative to peptide 4 (fold lower) (GalNAc-T4 wild-type [6]): ~12 fold | Vmax relative to peptide 4 (fold higher) (GalNAc-T4 wild-type [6]): ~8 fold | Activity relative to glycopeptides 4 and 5 (fold higher) (GalNAc-T4 wild-type [6]): ~10 fold | Km relative to wt (fold higher) [7]: ~2 fold | Km relative to wt (fold higher) [8]: ~2 fold

AGAGT*TPGPGAGAT*GA [compound 5]
Apparent activity and Vmax as fraction of the values for the catalytic and LFL mutants [7]: 1/4 | Catalytic activity (Vmax) as fraction of wt GalNAc-T4 activity [8]: 1/3 | Km relative to wt (fold higher) [8]: ~2 fold | UDP-GalNAc Hydrolysis % [2]: ~50% | Reduction in catalytic efficiency compared to wt GalNAc-T4 ([2]; LFL mutant): ~50%

GAGAGAGTTPGPG [compound 1]
STD-NMR enhancements (in words) (GalNAc-T4 [11]): No significant STD enhancements | Glycosylation by GalNAc-T4 (in words) (GalNAc-T4 wild-type [1]): imperceptibly glycosylated | UDP-GalNAc Hydrolysis % [2]: ~90%

GAGAGAGT*TPGPG [compound 4]
Catalytic efficiency relative to wt transferase (fold higher) [4]: ~2 fold | Vmax relative to wt transferase (fold higher) [4]: ~2 fold | Apparent activity and Vmax as fraction of the values for the catalytic and LFL mutants [7]: 1/4 | Catalytic activity (Vmax) as fraction of wt GalNAc-T4 activity [8]: 1/3 | Km relative to wt (fold higher) [8]: ~2 fold | UDP-GalNAc Hydrolysis % [2]: ~50% | Reduction in catalytic efficiency compared to wt GalNAc-T4 ([2]; LFL mutant): ~50%

GATGAGAGAGTTPGPG (not fully specified (residues 3, 11); printed as GAT*GAGAGAGT*TPGPG) [diglycopeptide 6, GAT*GAGAGAGT*TPGPG]
fold change of Kd against the wt transferase [12]: ~6 fold | Kd [13]: 70 ± 15 µM
